Test results published in ChEMBL document CHEMBL4823261, “Grincamycins P-T: Rearranged Angucyclines from the Marine Sediment-Derived Streptomyces sp. CNZ-748 Inhibit Cell Lines of the Rare Cancer Pseudomyxoma Peritonei” (J Nat Prod, 2021).

Tests used:
[1] = Cytotoxicity against human PMP501-1 cells assessed as inhibition of cell proliferation measured after 24 hrs by crystal violet staining assay; assay type: functional, cell-based; conditions: PMP501-1, 24 h
Summary of the method: (§1)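 PMP-derived lines (ABX023-1, PMP457-2, PMP501-1) and mucinous colonic adenocarcinoma peritoneal metastasis line C09-1. Seeded at 30 000 cells/well in triplicate in Ham's F12 with 10% FBS, L-glutamine, insulin and sodium selenite. Grown 24 h at 37 °C, then treated for 24 h. Controls were DMSO vehicle, 5-fluorouracil and 10% EtOH dead-cell. Cells were stained with 0.2% crystal violet, solubilised in SDS/EtOH and read at OD595.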

[2] = Cytotoxicity against human PMP457-2 cells assessed as inhibition of cell proliferation measured after 24 hrs by crystal violet staining assay; assay type: functional, cell-based; conditions: PMP457-2, 24 h; summary of the method: as §1
[3] = Cytotoxicity against human ABX023-1 cells assessed as inhibition of cell proliferation measured after 24 hrs by crystal violet staining assay; assay type: functional, cell-based; conditions: ABX023-1, 24 h; summary of the method: as §1
[4] = Cytotoxicity against human C09-1 cells assessed as inhibition of cell proliferation measured after 24 hrs by crystal violet staining assay; assay type: functional, cell-based; conditions: C09-1, 24 h; summary of the method: as §1
[5] = Stability of the compound in 0.1% TFA/MeOH solution measured after 12 hrs by LC/MS analysis; assay type: physicochemical
Summary of the method: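 10 μg aliquots were incubated in 0.1% TFA in MeOH at 30 °C for 12 h, then dried under N2 and redissolved in MeOH. Analysed by UHPLC-DAD-ESI(±)MS on C18 with a water/MeCN gradient containing 0.1% formic acid. Compared against authentic standards run by the same method.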

Compound	IC50 [1]	IC50 [2]	IC50 [3]	IC50 [4]	Stabilty [5]
C[C@@H]1O[C@@H](O[C@H]2CC[C@H](O[C@H]3[C@H](O)C[C@H](c4ccc5c(c4O)C(=O)c4ccc(C[C@@](C)(O)CC(=O)O)c(O)c4C5=O)O[C@@H]3C)O[C@H]2C)C(N)=CC1=O	12 µM	> 100 µM	23 µM	17 µM	–
CSC1=CC(=O)[C@H](C)O[C@H]1O[C@H]1CC[C@H](O[C@H]2[C@H](O)C[C@H](c3ccc4c(c3O)C(=O)c3ccc(C[C@](C)(CC(=O)O)O[C@H]5CC[C@H](O[C@H]6CC[C@H](O)[C@H](C)O6)[C@H](C)O5)c(O)c3C4=O)O[C@@H]2C)O[C@H]1C	3.9 µM	7.8 µM	13 µM	61 µM	–
C[C@@H]1O[C@@H](O[C@H]2[C@H](O)C[C@H](c3ccc4c(c3O)C(=O)c3ccc(C[C@@](C)(O)CC(=O)O)c(O)c3C4=O)O[C@@H]2C)CC[C@@H]1O[C@H]1CC[C@H](O)[C@H](C)O1	> 100 µM	23 µM	21 µM	32 µM	–
C[C@@H]1O[C@@H](O[C@H]2[C@H](O)C[C@H](c3ccc4c(c3O)C(=O)c3ccc(C[C@](C)(CC(=O)O)O[C@H]5CC[C@H](O[C@H]6CC[C@H](O)[C@H](C)O6)[C@H](C)O5)c(O)c3C4=O)O[C@@H]2C)CC[C@@H]1O[C@H]1CC[C@H](O)[C@H](C)O1	18 µM	11 µM	45 µM	38 µM	–
C[C@@H]1O[C@@H](O[C@H]2[C@H](O)C[C@H](c3ccc4c(c3O)C(=O)c3c(O)cc(C[C@](C)(CC(=O)O)O[C@H]5CC[C@H](O[C@H]6CC[C@H](O)[C@H](C)O6)[C@H](C)O5)c(O)c3C4=O)O[C@@H]2C)CC[C@@H]1O[C@H]1CC[C@H](O)[C@H](C)O1	2.7 µM	1.9 µM	1.4 µM	8.7 µM	–
C[C@H]1O[C@@H](c2ccc3c(c2O)C(=O)c2ccc(C[C@@](C)(O)CC(=O)O)c(O)c2C3=O)C[C@@H](O)[C@@H]1O	11 µM	6.7 µM	49 µM	42 µM	Stable
C[C@@H]1O[C@H]2O[C@@H]3[C@@H](C)O[C@@H](c4ccc5c(c4O)C(=O)c4ccc(C[C@@](C)(O)CC(=O)O)c(O)c4C5=O)C[C@H]3O[C@H]2C[C@@H]1O	23 µM	> 100 µM	14 µM	19 µM	Stable
C[C@@H]1O[C@@H](O[C@H]2[C@H](O)C[C@H](c3ccc4c(c3O)C(=O)c3ccc(C[C@@](C)(O)CC(=O)O)c(O)c3C4=O)O[C@@H]2C)CC[C@@H]1O	14 µM	5.9 µM	12 µM	6.6 µM	–
C[C@@H]1O[C@@H](O[C@H]2[C@H](O)C[C@H](c3ccc4c(c3O)C(=O)c3c(O)cc(C[C@@](C)(O)CC(=O)O)c(O)c3C4=O)O[C@@H]2C)CC[C@@H]1O[C@H]1CC[C@H](O)[C@H](C)O1	2.5 µM	5.5 µM	4.7 µM	10 µM	–
O=c1[nH]cc(F)c(=O)[nH]1 [FLUOROURACIL]	3.6 µM	2 µM	3.4 µM	4 µM	–
